Hits are enriched below; roughly 3.8% of the tested compounds scored in any of these assays.
SIRT5 block: sirtuin-5 (human) deacylase inhibition; Q9NXA8; Purified SirT5, succinyl-peptide AMC, trypsin-coupled fluorescence; 330,000 compounds, 1.1% hits; inhibition, % at 15 µM; in the data active = inhibition above about 15%; inconclusive = no clear call, values can overlap the other calls
Target sequence (Q9NXA8 whole entry, looked up): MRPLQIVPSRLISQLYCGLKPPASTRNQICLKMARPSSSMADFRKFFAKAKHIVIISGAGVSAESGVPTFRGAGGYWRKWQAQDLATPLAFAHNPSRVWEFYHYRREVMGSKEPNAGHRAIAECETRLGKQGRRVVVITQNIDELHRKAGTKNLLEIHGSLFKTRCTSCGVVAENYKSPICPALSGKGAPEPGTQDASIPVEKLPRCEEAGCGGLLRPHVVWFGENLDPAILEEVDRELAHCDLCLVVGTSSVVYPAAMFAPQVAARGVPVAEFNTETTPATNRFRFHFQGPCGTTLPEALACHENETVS
XiGFP reactiv: activators of X-chromosome reactivation in mouse fibroblasts; XiGFP mouse fibroblasts, % GFP-positive cells imaging, 3 d; cells co-treated with 5-aza-dC sensitizer; scaled so ellipticine positive control = 100%; activation, % at 7.58 µM; 360,000 compounds, 0.055% hits;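 active = mean normalized replicate activation at least 10% and every replicate at or above 10%; inconclusive = only one of the two criteria met; inactive = mean below 10% and not all replicates reach 10%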;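 also: 0% = median of on-plate neutral control wells and 100% = ellipticine 6 µM median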
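Material: XiGFP fibroblasts, SV40-immortalized. Buffer or medium: DMEM plus 5-aza-dC sensitizer. Compound: single concentration per compound, delivered by pin transfer. Times: 3 days compound exposure. Controls: ellipticine 6 µM.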
DENV2 CPE: protects cells from dengue virus 2 cytopathic effect | DENV2-infected cells, cytopathic effect rescue, plate reader | CPE inhibition, % at 9.99 µM | 350,000 compounds, 1.7% hits | AID 651640; in the data active = CPE inhibition above about 20%, passing the limit was not always enough; inconclusive = no clear call, values can overlap the other calls; tested in BHK-21 cells;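 also: 0% = median of neutral control wells and 100% = median of positive control wells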
ARNT-TACC3 inh: ARNT/TACC3 interaction disruption; Q9Y6A5; AlphaScreen His-ARNT PAS-B/GST-TACC3 binding, luminescence; TACC3 fragment carries E629A point mutation; inhibition, % at 9.99 µM; 390,000 compounds, 0.66% hits;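 active = mean inhibition of replicates at least 50% and at least half of replicates each reaching 50%; inconclusive = half or more replicates reach 50% but mean below 50%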;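 also: 0% = complete ARNT plus TACC3 wells and 100% = ARNT alone without TACC3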
FN deposition inh: fibronectin deposition inhibition; inhibition, % at 12.6 µM; 350,000 compounds, 0.086% hits; AID 743247; AH1F fibroblasts, Alexa488-fibronectin deposition fluorescence, overnight;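 active = mean inhibition across replicates of 30% or more, regardless of how many single replicates reach that level; inconclusive = mean under 30% yet at least half of replicates reach 30%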;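 also: positive control wells lacked labelled fibronectin entirely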
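Assay system: AH1F fibroblast monolayer, labelled fibronectin deposition. Amount: 10000 cells per well. Also added: labelled fibronectin 24 nM. Compound: single-point pinned compound. Incubation: cell attachment 1 h, compound and FN exposure overnight. Detection: fluorescence after three HBSS washes, excitation 485 nm, emission 525 nm. Read-out: inhibition of fibronectin deposition signal.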
FGF22 binding: binders of recombinant human FGF22 by thermal shift | SYPRO orange fluorescence; percent of sucrose octasulfate shift, DMSO zero | activity (Tm shift, normalised), % at 9.99 µM | 340,000 compounds, 1.5% hits | AID 651658 | Q9HCT0;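 active = mean Tm shift, scaled 0 neutral to 100 positive control, at about 1.3% or above, every replicate too, limit read from the data; inconclusive = no clear call, values can overlap the other calls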
Target sequence (Q9HCT0 whole entry, looked up): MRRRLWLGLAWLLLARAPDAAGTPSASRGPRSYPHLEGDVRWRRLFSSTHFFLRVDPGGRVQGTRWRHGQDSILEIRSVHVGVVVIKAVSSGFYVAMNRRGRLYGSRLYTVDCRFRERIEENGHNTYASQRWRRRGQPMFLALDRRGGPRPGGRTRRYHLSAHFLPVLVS
An asterisk follows results filed as active; u = inconclusive; x = no result given; + = active, no number.

SMILES	SIRT5 block	XiGFP reactiv	DENV2 CPE	ARNT-TACC3 inh	FN deposition inh	FGF22 binding
OC(CNCc1ccncc1)c1ccccc1 (stereo not given)	1	0	-4	0	-2	0
CC1=CC(=O)C(Sc2ccc(C)cc2)=CC1=O	7	6	95*	x	22	0
Cc1ccc(C(=O)N2CCN(S(=O)(=O)c3ccc(C)c([N+](=O)[O-])c3)C2)cc1	0	0	4	26	10	44*
CC(C)c1nnc(SCC(=O)NCc2ccc3c(c2)OCO3)n1C	x	x	x	3	-2	x
CNC[C@@H]1Oc2ccc(NS(=O)(=O)c3ccc(Cl)cc3)cc2CC(=O)N([C@@H](C)CO)C[C@@H]1C	1	-1	41*	22	1	0
Cc1ccc(S(=O)(=O)Nc2ccc3c(c2)C(=O)N([C@@H](C)CO)C[C@@H](C)[C@H](CN(C)S(=O)(=O)c2ccccc2)OCCCC[C@H](C)O3)cc1	13	0	-8	8	8	x
Cc1cc(C(=O)N/N=C/c2cc([N+](=O)[O-])ccc2O)c2ccccc2n1	x	x	x	76*	x	x
COc1ccc(Cc2c(C(C)(C)C)nc3c(C)cc(Br)cn23)c(C)c1	0	0	0	x	-6	44*
c1ccc(-c2noc(CC3CCCCC3)n2)cc1	1	0	-2	-3	0	43*
COc1ccc(C(=O)CC(=O)c2ccccc2O)cc1OC	-4	0	-1	7	11	56*
O=[N+]([O-])c1cccc(COc2ccccc2CN2CCCC2)c1	-5	0	58*	35	-1	0
C[C@@H]1CCCCO[C@@H](CN(C)CC2CC2)[C@H](C)CN([C@H](C)CO)C(=O)c2cc(NC(=O)CCCN(C)C)ccc2O1	-1	0	43*	x	x	0
COc1ccccc1NC(=O)N1CCN(c2ccccn2)CC1	-3	0	31*	1	-1	0
CCCCCCN1C[C@@H](O)[C@H](n2cc(COC(=O)c3ccccc3)nn2)C[C@@H]1c1ccccc1	12	0	-9	x	6	0
O=C(CN1CCOCC1)N1CCCCN2[C@H](C1)[C@H](c1ccc(C#Cc3ccccc3F)cc1)[C@@H]2CO	-2	0	43*	-3	x	-1
COc1ccc(S(=O)(=O)N(CC(=O)NCc2ccco2)c2ccccc2)cc1	x	x	x	2	-4	x
O=C(c1cccnc1)N1C[C@@H]2[C@H](c3ccccc31)[C@H](CO)N2CC1CCCCC1	6	0	29*	-11	x	-1
COc1ccc(C2(O)CN(c3ccc(C)cc3)C3=[N+]2CCCC3)cc1 (stereo not given)	-1	0	-7	5	-5	43*
CO[C@H]1CN(C)C(=O)c2cc(NC(=O)Nc3ccccc3F)ccc2OC[C@H](C)N(Cc2ccccc2C(=O)O)C[C@@H]1C	x	0	-4	-2	10	0
COn1c(-c2ccccc2)nc2ccc(Cl)cc21	x	x	x	-7	x	x
CNC[C@@H]1Oc2cc(C#Cc3ccncc3)ccc2S(=O)(=O)N([C@H](C)CO)C[C@@H]1C	x	0	x	x	3	x
COC(=O)C[C@@H]1CC[C@H]2[C@@H](COc3ccc(NC(=O)c4ccccc4)cc3C(=O)N2C)O1	-8	0	u	-5	-16	0
COc1cc2[nH]c(=O)n(CCCCCC(=O)N3CCN(c4ccccn4)CC3)c(=O)c2cc1OC	24*	x	x	-2	-1	x
COC(=O)C[C@H]1C=C[C@@H](NC(=O)Nc2ccc(C(F)(F)F)cc2)[C@H](CO)O1	-1	1	-3	-3	1	0
O=c1cc(O)n(C2CCCCCC2)c(=O)[nH]1	-3	0	2	+	3	0
SMILES	SIRT5 block	XiGFP reactiv	DENV2 CPE	ARNT-TACC3 inh	FN deposition inh	FGF22 binding
C/C(=N/NS(=O)(=O)c1ccc(C)cc1)c1c(O)c2ccccc2oc1=O	28*	0	-6	-1	-5	0
O=C(C1CCCC1)N1CC2(C1)[C@@H](c1ccccc1)[C@@H](CO)N2Cc1nccs1	1	0	12	x	4	x
CCOC(=O)Cn1nc(C(F)F)c(Br)c1C	-2	0	-10	8	3	44*
C[C@@H]1CN([C@@H](C)CO)C(=O)Cc2cc(NC(=O)Nc3ccccc3)ccc2O[C@@H]1CN(C)C(=O)Nc1ccccc1	x	0	9	14	x	1
CC(C(=O)c1ccccc1)C(O)c1ccccn1 (stereo not given)	x	0	5	x	-5	44*
COc1cccc(CNC(=O)C[C@H]2CC[C@@H]3[C@@H](COc4ccc(NC(=O)c5cccs5)cc4C(=O)N3C)O2)c1	25*	0	u	-6	-3	0
CSc1ccc(C(=O)C2CCCN(C(=O)c3ccc4c(c3)OCO4)C2)cc1 (stereo not given)	16*	0	0	-3	9	0
C[C@H](O)C#Cc1ccc([C@H]2[C@H](CO)N3CCCCN(CC4CC4)C[C@@H]23)cc1	0	0	-1	1	x	0
O=C(CC1CC1)N1CC[C@@H]2[C@H]1c1cc(-c3cccc(F)c3)ccc1N[C@@H]2CO	11	1	u	5	14	0
Cc1nnc2sc(SCc3ccc(Br)cc3)nn2c1=O	-5	0	-4	-7	-3	0
C[C@@H]1CN([C@H](C)CO)C(=O)c2cccc(NC(=O)c3ccc(-c4nccs4)cc3)c2O[C@@H]1CN(C)Cc1ccc(Oc2ccccc2)cc1	21*	-1	4	-23	x	0
CO[C@H]1CN(C)C(=O)c2cc(NS(C)(=O)=O)ccc2OC[C@H](C)N(C(=O)C2CCOCC2)C[C@@H]1C	-3	0	-3	4	4	-1
COc1cccc(NC(=O)C(=O)NCCCn2ccnc2)c1	0	0	0	31	x	43*
CCOC(=O)C(CC)Sc1ccc2nnc(CCNS(=O)(=O)c3ccccc3)n2n1 (stereo not given)	-3	0	4	-1	3	44*
Cc1cc(C)c(NC(=O)Cn2nnc(C(=O)NCc3cccs3)c2N)c(C)c1	x	x	x	-2	-5	x
COc1ccc(-n2c(SCC(=O)N3CCOCC3)nc(O)cc2=O)cc1	-2	0	14	x	x	0
COCC(=O)N1C[C@H](C)[C@H](OC)CN(C)C(=O)c2ccc(NC(=O)Nc3cccc(F)c3)cc2OC[C@@H]1C	x	0	x	x	10	x
COc1ccccc1-c1cn(CC[C@@H]2CC[C@H](NC(=O)Cc3ccccn3)[C@@H](CO)O2)nn1	3	0	-5	15	4	0
CCOC(=O)C(C#N)=C1CCN(Cc2ccccc2)CC1	0	0	2	-7	-2	0
CC(NS(=O)(=O)OCC(Cl)(Cl)Cl)c1ccc(Br)cc1 (stereo not given)	-1	0	x	-7	-5	43*
